Test [1] in a line: Inhibition of Escherichia coli HPRT expressed in Escherichia coli SPhi606 using hypoxanthine as substrate by spectrophotometric analysis. A digest of the protocol: (§1)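 Enzymes (wild-type XGPRT, HPRT, and the XGPRT mutant lacking six flexible-loop residues) were expressed in E. coli SΦ606, purified to homogeneity and stored at −70 °C in 0.1 M Tris-HCl, 10 mM MgCl2, 1 mM DTT, pH 7.4. Ki was determined spectrophotometrically. Fixed base was 60 μM: guanine for XGPRT, hypoxanthine for HPRT. PRib-PP was varied from 14 to 1000 μM, and inhibitor from 0.1 to 140 μM.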

Test [2] can be described thus: Inhibition of Escherichia coli recombinant XGPRT mutant expressed in Escherichia coli SPhi606 using guanine as substrate by spectrophotometric analysis. A digest of the protocol:
as §1

Test [3] can be described thus: Inhibition of Escherichia coli XGPRT expressed in Escherichia coli SPhi606 using guanine as substrate by spectrophotometric analysis. A digest of the protocol:
as §1

Test [4] relates to Escherichia coli. Nature of the test: Competitive inhibition of Escherichia coli XGPRT expressed in Escherichia coli SPhi606 using guanine as substrate by spectrophotometric analysis in presence of PRib-PP. In outline:
as §1

Test [5] is described as follows: (§2) Non-competitive inhibition of Escherichia coli HPRT expressed in Escherichia coli SPhi606 using hypoxanthine as substrate by spectrophotometric analysis in presence of PRib-PP. A digest of the protocol: as §1
Test [6] in a line: Competitive inhibition of Escherichia coli XGPRT expressed in Escherichia coli SPhi606 using guanine as substrate by spectrophotometric analysis in presence of pyrophosphate. In outline:
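Ki was determined spectrophotometrically on purified XGPRT expressed in E. coli SΦ606, with guanine fixed at 60 μM. PRib-PP was varied from 14 to 1000 μM, and inhibitor from 0.1 to 140 μM. Pyrophosphate (33 μM) was added to the assay mixture along with the inhibitor.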

The next test deals with A549. Description: Cytotoxicity against human A549 cells after 4 days by coulter counter analysis. It is filed as cell-based. Conditions: A549, 96 h.
Test [7] has as its system Mycobacterium tuberculosis. Description: Antimycobacterial activity against Mycobacterium tuberculosis H37Ra ATCC 25177 after 5 days by resazurin reduction assay. It is filed as functional, organism-based. Conditions: H37Ra ATCC 25177, 120 h. A digest of the protocol: (§3)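 M. tuberculosis H37Ra grown at 37 °C in 7H9 with OADC, 0.5% glycerol, 0.05% Tween-80 for about 14 days to mid-exponential phase (OD600 0.4−0.8). Diluted to OD600 0.001 (about 2 × 10^4 CFU/ml) in 7H9S with 0.5% DMSO and exposed to serially diluted compounds. Incubated 5 days at 37 °C, then resazurin added. Fluorescence (ex 530/em 580 nm) read 30 h later. Signal normalised to no-inhibitor and no-bacteria controls to give IC50.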

A short description of test [8]: Binding affinity to Escherichia coli XGPRT.
Test [9] relates to Mycobacterium tuberculosis. Description: Antimycobacterial activity against Mycobacterium tuberculosis H37Ra ATCC 25177 at >= 250 uM after 5 days by resazurin reduction assay. The class given is functional, organism-based. In outline: as §3
Test [10] is described as follows: Selectivity index, ratio of EC50 for human A549 cells to MIC50 for Mycobacterium tuberculosis H37Ra ATCC 25177. The class given is functional.
Test [11] has as its system Escherichia coli. The test is described as §2. In outline: as §1

pEC50, pIC50, pKi: −log10 of the molar value. Values after ≈ are worked out from the molar mass of the structure shown. Active and inactive are the calls of the source. The calls are words filed in the database; no cut-off is given here.

In the case of `O=C(CP(=O)(O)O)N1CC[C@@H](n2cnc3c(=O)[nH]cnc32)C1`, the figures for the pKi in test [1], in test [2] and in test [3] were 4.46, under 3.70 and under 3.70, respectively.

For the compound `Nc1nc2c(ncn2C(COCP(=O)(O)O)COCP(=O)(O)O)c(=O)[nH]1`, the pKi in test [2] was 4.80; in [3], 5.52.

Consider `Nc1nc2c(ncn2[C@H]2CN(C(=O)CP(=O)(O)O)C[C@H]2O)c(=O)[nH]1`, for which the inhibition entry with Escherichia coli [4] is “Active”. The negative-log Ki (pKi) in test [2] is 5.52; in test [3], 5.66.

With `Nc1nc2c(ncn2[C@@H]2CN(C(=O)CP(=O)(O)O)C[C@H]2OC(=O)CP(=O)(O)O)c(=O)[nH]1`, the inhibition entry in the test on Escherichia coli [4] is “Active”. In addition, the values for the pKi in test [2] and in test [3] were 5.59 and 6.40, respectively.

For the compound `Nc1nc2c(ncn2CC(O)COCP(=O)(O)O)c(=O)[nH]1` (centres undefined), the pKi is 4.46 in test [5], under 3.15 in test [1], at most 5.52 in [2] and 6.49 in test [6].

As to `CCOC(=O)[C@H](Cc1ccccc1)NP(=O)(COCC(COCP(=O)(N[C@@H](Cc1ccccc1)C(=O)OCC)N[C@@H](Cc1ccccc1)C(=O)OCC)Cn1cnc2c(=O)[nH]cnc21)N[C@@H](Cc1ccccc1)C(=O)OCC`, in the test with A549, the pEC50 is 4.00. In test [7], this compound had a negative-log IC50 (pIC50) of 5.30 and an MIC99 of 20 µM (≈ 22.3 µg/mL).

Regarding `CC(C)(C)C(=O)SCCOP(=O)(CC(=O)N1CC[C@H](n2cnc3c(=O)[nH]c(N)nc32)C1)OCCSC(=O)C(C)(C)C`, in the test on A549, the pEC50 is under 3.52. Moreover, in test [7], the pIC50 is 5.30 and the MIC99 stood at 20 µM (≈ 12.6 µg/mL).

For `Nc1nc2c(ncn2C(COCP(=O)(O)O)C(O)COCP(=O)(O)O)c(=O)[nH]1` (centres undefined), the pKi in test [2] was 4.85; in test [3], 4.68.

For `O=c1[nH]cnc2c1ncn2CCOCCP(=O)(O)O`, the negative logarithm of the Ki (pKi) in test [1] was 4.77; in [2] it was 4.34; in test [3], 5.82.

Turning to `CCOC(=O)[C@H](Cc1ccccc1)NP(=O)(CCOCC(Cn1cnc2c(=O)[nH]c(N)nc21)OCCP(=O)(N[C@@H](Cc1ccccc1)C(=O)OCC)N[C@@H](Cc1ccccc1)C(=O)OCC)N[C@@H](Cc1ccccc1)C(=O)OCC` (some centres undefined), in the test on A549, the pEC50 is 4.00. In addition, in [7], the pIC50 was 5.30 and the MIC99 came to 20 µM (≈ 22.8 µg/mL).

In the case of `CCOC(=O)[C@H](Cc1ccccc1)NP(=O)(COCC(COCP(=O)(N[C@@H](Cc1ccccc1)C(=O)OCC)N[C@@H](Cc1ccccc1)C(=O)OCC)Cn1cnc2c(=O)[nH]c(N)nc21)N[C@@H](Cc1ccccc1)C(=O)OCC`, the pEC50 with A549 is under 3.52. In [7], this compound had a negative-log IC50 (pIC50) of 5.30 and an MIC99 of 20 µM (≈ 22.6 µg/mL).

Take `Nc1nc2c(ncn2[C@@H]2O[C@H](COP(=O)(O)O)[C@@H](O)[C@H]2O)c(=O)[nH]1`: the pKi in test [1] was 3.28; in [2], 3.92; in test [8], 5.35.

For `Nc1nc2c(ncn2[C@H]2CCN(C(=O)CP(=O)(O)O)C2)c(=O)[nH]1`, in test [9], the result was inactive. For the same compound, in [10], the “Selectivity Index” value was “>=17”. Further, the inhibition result with Escherichia coli [4] was “Active”. In addition, the pKi in [2] was 5.52; in test [3] it was 6.64.

For `O=c1[nH]cnc2c1ncn2CC(COCP(=O)(O)O)COCP(=O)(O)O`, in test [9], the result was inactive. Moreover, the “Selectivity Index” value in [10] is recorded as 4. Moreover, the pKi in test [1] is 6.10.

Consider `Nc1nc2c(ncn2[C@@H]2CN(C(=O)CP(=O)(O)O)C[C@@H]2O)c(=O)[nH]1`, for which the pKi in test [2] and in [3] was under 3.60 throughout.

In test [3], `O=c1[nH]cnc2c1ncn2C(COCP(=O)(O)O)COCP(=O)(O)O` showed a pKi of 4.14.

For `O=c1[nH]cnc2c1ncn2CC(O)COCP(=O)(O)O` (centres undefined), in the test on Escherichia coli [11], the inhibition result is “Active”. For the same compound, the values for the negative-log Ki (pKi) in test [1], in test [2] and in test [3] were 4.14, under 3.70 and 4.80, respectively.

Turning to `Nc1nc2c(ncn2CC(COCCP(=O)(O)O)OCCP(=O)(O)O)c(=O)[nH]1` (centres undefined), the result in test [9] was inactive. Moreover, in test [10], the “Selectivity Index” value is listed as “>=17”. Besides, the pKi in [3] is 6.96.

For `Nc1nc2c(ncn2CC(COCP(=O)(O)O)COCP(=O)(O)O)c(=O)[nH]1`, in test [9], the outcome was inactive. In test [10], the “Selectivity Index” value is recorded as “>=17”. The results for the pKi in test [2] and in test [3] were 6.62 and 8.00, respectively.

With `Nc1nc2c(ncn2CCOCCP(=O)(O)O)c(=O)[nH]1`, the pKi in [2] is 4.96; in test [3], 6.15.

(Values after ChEMBL document CHEMBL2417550, “Inhibition of the Escherichia coli 6-oxopurine phosphoribosyltransferases by nucleoside phosphonates: potential for new antibacterial agents” (J Med Chem, 2013).)
